Bioassay records deposited in PubChem by several laboratories.
Most compounds without a hit are left out; they make up all but 9.6% or so of the library.
PMI act satM6P: increases human PMI activity with near-saturating mannose 6-phosphate; P34949; coupled PMI enzyme assay, resazurin fluorescence, 20 min; active compounds read high; 1 = untreated enzyme, 0 = substrate-free blank; activation factor at 20 µM; 190,000 tested, 0.34% active; AID 1216;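 active means activation factor of 2 or more at 20 µM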
Target sequence (P34949 whole entry, looked up): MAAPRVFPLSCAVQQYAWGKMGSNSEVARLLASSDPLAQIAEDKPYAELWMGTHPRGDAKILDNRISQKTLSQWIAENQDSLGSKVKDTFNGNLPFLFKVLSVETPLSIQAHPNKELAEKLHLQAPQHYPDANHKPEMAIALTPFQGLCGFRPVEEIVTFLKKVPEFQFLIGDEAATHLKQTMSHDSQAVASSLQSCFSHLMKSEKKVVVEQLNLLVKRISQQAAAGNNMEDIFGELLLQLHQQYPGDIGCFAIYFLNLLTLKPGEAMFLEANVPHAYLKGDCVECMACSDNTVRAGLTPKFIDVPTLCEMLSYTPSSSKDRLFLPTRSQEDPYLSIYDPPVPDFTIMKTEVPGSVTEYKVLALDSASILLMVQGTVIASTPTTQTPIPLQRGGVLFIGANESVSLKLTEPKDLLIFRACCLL
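Technique: Diaphorase-driven resazurin-to-resorufin fluorescence, excitation 544, emission 590 nm | Assay system: Human PMI in coupled enzyme assay | Times: Enzyme reaction with compound 20 min at room temperature | Medium: HEPES-buffered pH 7.4 with magnesium and detergent | Reagent: Mannose-6-phosphate 1.0 mM (near-saturating) plus 0.22 mM NADP+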
PMI act: phosphomannose isomerase (human) activation; purified human PMI, coupled resazurin fluorescence, 20 min; active compounds read high; 1 = vehicle control, 0 substrate-free wells; activation factor at 20 µM; P34949; 190,000 tested, 0.005% active;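 active means activation factor of 2 or more at 20 µM, relative to plate controls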
Lmaj promast: Leishmania major promastigote growth inhibition; Leishmania major promastigotes, resazurin fluorescence viability; inhibition, % at 10 µM; 200,000 tested, 9% active; AID 1063; in the data active means inhibition above about 50%;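 further: promastigotes grown with compound for 44 hours at 28 °C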
HCT116 bCat-KO: beta-catenin-lacking colon tumor cell growth suppression. HCT116 beta-catenin knockout viability, CellTiter-Glo, 60 h; active compounds read low. viability, % at 10 µM. 140,000 tested, 1.5% active. AID 818;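 active means viability at or under a set limit, the compound median less 4 SD, cut at about 6% in these data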;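 further: 0% = Hyamine 1622 control at 20 µM and 100% = untreated cell control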
PTEN del growth: PTEN-deleted cell growth suppression. 140,000 tested, 1.2% active. viability, % at 10 µM. AID 827. HCT116 PTEN-null viability, CellTiter-Glo, 60 h; active compounds read low;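 active means viability at or below a set limit, 4 SD under the median of all tested compounds, cut at about 3.7% in these data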;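 further: PTEN knockout HCT116 line with beta catenin targeted HCT116 as companion control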
An asterisk follows results filed as active; · = no result given.

SMILES | PMI act satM6P | PMI act | Lmaj promast | HCT116 bCat-KO | PTEN del growth
COc1ccc(CN2CCN(C(=O)COc3cccc(C)c3)CC2)c(OC)c1 | 0.8 | 0.7 | 62.2* | 96.0 | 82.7
Cc1nn(C2CCOC(C)(C)C2)c2c1C(c1ccc3c(c1)OCO3)SCC(=O)N2 (stereo unspecified) | 1.1 | 1 | 1.2 | 97.0 | 83.9
Cc1cc(Cl)ccc1OCCCC(=O)NCc1cccs1 | 0.9 | 0.8 | 59.8* | 75.0 | 71.9
CC(C(=O)Nc1ccc(Br)cc1C(=O)c1ccccc1)N1CCCCC1 (stereo unspecified) | 1 | 0.9 | 99.7* | 55.8 | 60.9
CSc1ccc(CN2CCN(C(=O)COc3ccc(C)cc3)CC2)cc1 | 1 | 1 | 87.1* | · | ·
O=c1[nH]c2ccccc2o1 | 1.1 | 1.1 | 10.3 | 92.4 | 104.9
CC(C)CCNC(=O)c1cc(C(=O)c2cc(Br)ccc2O)cn(CCC(C)C)c1=O | 1 | 1.1 | 83.4* | · | ·
O=Cc1cn(Cc2ccccc2[N+](=O)[O-])c2ccccc12 | 1 | 0.9 | 50.4* | 75.0 | 72.6
Cc1cccc(N2CCc3c2nc2ccccc2c3N)c1 | 1 | 0.9 | 93.8* | 10.8 | 11.0
Cc1ccc(OCC(=O)N2CCN(Cc3ccc4c(c3)OCO4)CC2)cc1C | 1 | 1 | 89.2* | · | ·
CCCCCCn1c(O)c(C=NC2CCN(Cc3ccccc3)CC2)c(=O)[nH]c1=O | 1 | 0.9 | 54.1* | 43.6 | 38.2
Clc1ccccc1C1NCc2ccccc2-n2cccc21 (stereo unspecified) | 1 | 1 | 17.6 | · | ·
CC(Cc1ccccc1)NC(=O)/C=C/C(=O)O (stereo unspecified) | 1 | 1.3 | -7.0 | · | ·
O=c1[nH]c(=O)n(CCC2=CCCCC2)c(O)c1/C=N/Nc1ccccc1 | 1.3 | 1.1 | 80.5* | 86.2 | 81.1
O=c1[nH]c(O)c(C=NC2CCN(Cc3ccccc3)CC2)c(=O)[nH]1 | · | · | -4.2 | · | ·
C=CCNC(=O)c1c(N)n(Cc2ccco2)c2nc3ccccc3nc12 | 0.8 | 1 | 100.2* | 76.2 | 72.9
COc1ccc(CN2CCCC(C(=O)c3ccccc3SC)C2)cc1O (stereo unspecified) | 0.8 | 0.9 | 62.7* | · | ·
CC(=O)c1ccccc1NC(=O)C1C2CCC(O2)C1C(=O)O (stereo unspecified) | 1 | 0.8 | -5.4 | 71.6 | 79.6
CC(C)CN1CCN(Cc2c(F)cccc2Cl)CC1CCO (stereo unspecified) | 1 | 0.9 | 7.2 | · | ·
CN(C)c1ccc(C=C2C(=O)NC(=S)NC2=O)cc1[N+](=O)[O-] | 2.1* | 1.5 | -3.1 | · | ·
Cc1cc(Cl)ccc1C(=O)C1CCCN(C2CCSCC2)C1 (stereo unspecified) | 1.1 | 1.1 | 85.1* | · | ·
COc1ccc(CCNC(=O)c2c(N)n(CCN3CCOCC3)c3nc4ccccc4nc23)cc1 | 1.1 | 1 | 96.5* | 0.4* | 0.3*
CC1=CC(=C2C(=O)NC(=S)NC2=O)C=C(C(F)(F)F)N1CCc1ccccc1 | 1.2 | 1.2 | -3.7 | · | ·
COc1ccc(C(=O)C2CCCN(Cc3ccon3)C2)c(OC)c1 (stereo unspecified) | 0.9 | 0.9 | -2.2 | · | ·
CCOc1ccc(Br)c(C2(O)CC(C)N(C)CC2C)c1 (stereo unspecified) | 1 | 1 | 83.2* | 59.9 | 70.0
SMILES | PMI act satM6P | PMI act | Lmaj promast | HCT116 bCat-KO | PTEN del growth
Nc1c(C(=O)NCCc2ccccc2)c2nc3ccccc3nc2n1CCN1CCOCC1 | 1.1 | 1 | 23.7 | 1.7* | 1.9*
CCN1CCN(Cc2ccc(C)cc2)CC1 | 1.1 | 1.2 | 0.5 | 97.3 | 106.0
O=C(Cc1ccccc1)N1CCN(C2CCCC2)CC1 | 1.1 | 1 | -0.8 | 98.8 | 117.3
CCCCCCOc1ccc(CN2CCN(C)CC2)cc1 | 0.9 | 0.9 | 99.9* | 70.4 | 75.8
Cc1ccc(N2C(=O)NC(=O)/C(=C/c3cnn(-c4ccc(C)cc4)c3)C2=O)cc1 | 1.2 | 1.1 | 84.7* | 93.4 | 102.5
CN(C)CCOC(=O)c1cn(Cc2ccccc2)c2ccccc12 | 0.9 | 0.9 | 100.2* | 77.1 | 70.0
CCOc1cc(-c2nc3c(C)cccn3c2NCC2CCCO2)ccc1O (stereo unspecified) | 1 | 1.1 | 20.4 | 72.2 | 74.7
COc1ccccc1-n1c(O)c(C=NCCN2CCNCC2)c(=O)[nH]c1=O | 0.8 | 0.9 | 3.0 | 92.6 | 92.0
O=C(c1cc(C(=O)NCc2ccccc2)c(=O)n(Cc2ccccc2)c1)c1cc(Cl)ccc1O | 1.1 | 1.1 | 97.9* | 58.5 | 46.0
COc1cc(C2SCC(=O)Nc3c2c(C)nn3-c2ccccc2)cc(OC)c1OC (stereo unspecified) | 1.1 | 1.1 | 91.1* | 93.3 | 92.5
CCCCCc1nc2c(c(=O)c3ccccc3n2C)c(=O)n1C1CCCCCC1 | 1 | 0.9 | 98.5* | 1.5* | 1.6*
CC(=O)OC1N=C(c2ccccc2)c2cc(C)ccc2NC1=O (stereo unspecified) | 1 | 1 | 74.7* | 85.0 | 92.9
CCCCn1c(N)c(C(=O)NCCN2CCOCC2)c2nc3ccccc3nc21 | 0.5 | 0.8 | 4.8 | 74.0 | 70.6
Nc1c(C(=O)OCc2ccccc2)c2nc3ccccc3nc2n1Cc1cccs1 | 1 | 1 | 69.2* | 35.5 | 33.4
COc1ccc(Cl)cc1C(=O)C1CCCN(CCO)C1 (stereo unspecified) | 1 | 1 | 4.3 | · | ·
O=[N+]([O-])c1ccccc1CNCCc1ccc(F)cc1 | 1 | 1 | 24.3 | 82.4 | 83.3
CC(=O)N1CCCSC1=Nc1ccccc1 | 0.9 | 0.9 | 70.1* | · | ·
O=c1[nH]c(=O)n(CCC2=CCCCC2)c(O)c1C=NCCN1CCNCC1 | 0.9 | 1 | 2.6 | 85.8 | 96.0
O=C(COc1ccc(Br)cc1)N1CCN(Cc2ccncc2)CC1 | 0.9 | 0.8 | 1.3 | 81.8 | 87.8
Cc1ccc2c(c1)CC1(CN2C)C(=O)NC(=O)N(CCc2ccccc2)C1=O (stereo unspecified) | 2.1* | 1.8 | -3.9 | 89.5 | 87.1
Cc1cccc(NP(=O)(Oc2ccccc2F)Oc2ccccc2F)c1C | 0.8 | 0.9 | 80.5* | 88.2 | 74.3
CCOP1(=S)Oc2cc3c(cc2C(C(=O)OC)(C(F)(F)F)O1)OCO3 (stereo unspecified) | 0.9 | 0.8 | 0.0 | 104.3 | 115.2
CCC(=O)N1CC(=O)Nc2ccc(Br)cc2C1c1ccccc1 (stereo unspecified) | 1 | 1 | 0.5 | · | ·
CC(=O)Nc1nc(CCl)cs1 | 1.4 | 1.5 | -3.8 | · | ·
O=Cc1cn(Cc2ccc([N+](=O)[O-])cc2)c2ccccc12 | 0.9 | 1 | 7.1 | 76.9 | 87.6
C=CCc1cc(C=C2C(=O)N(C)C(=O)N(C)C2=O)cc(OCC)c1OCc1ccccc1 | 1 | 1 | 35.2 | 93.1 | 92.1
CCC(=NCCC(c1ccccc1)c1ccccc1)c1c(O)[nH]c(=O)[nH]c1=O | 0.8 | 0.9 | 71.8* | 86.2 | 77.0
CCn1ccnc1CN1CCCC(C(=O)c2cc(C)c(OC)c(C)c2)C1 (stereo unspecified) | 1 | 0.9 | -1.9 | · | ·
